Experimental data as given in PMC3001272 (Biochemistry, 2010).
Values belong to the molecule of their own block, whether it stands above or below them. Where a SMILES comes first, the peptide text is derived from it.

Key:
[1] = molecular target: T1, PDZ2 (second PDZ domain, 1361-1456) from human PTP1E/PTPL1 (Homo sapiens, UniProt Q12923); assay: NMR titration binding affinity of peptide to PDZ2
T1 sequence (Q12923 1361-1456): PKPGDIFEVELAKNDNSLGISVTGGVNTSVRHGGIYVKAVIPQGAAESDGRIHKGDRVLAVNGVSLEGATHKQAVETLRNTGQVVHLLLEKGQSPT
Method in brief: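 NMR titration of test peptide into PDZ2 expressed in E. coli BL21(DE3), 1 mM, in 150 mM NaCl, 50 mM sodium phosphate pH 6.8, 10% D2O, at 25 °C on 500/600 MHz spectrometers. Protein concentration by UV absorbance at 280 nm; Kd derived from titration.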

[2] = molecular target: T1, PDZ2 (second PDZ domain, 1361-1456) from human PTP1E/PTPL1; assay: Fluorescence binding affinity of peptide to PDZ2
[3] = molecular target: T2, APC C-terminal peptide (Homo sapiens); assay: NMR titration
T2 chain: GSYLVTSV

- Kd [1]: 10 µM
Molecule: CC(C)C[C@H](NC(=O)[C@H](Cc1ccc(O)cc1)NC(=O)[C@H](CO)NC(=O)CN)C(=O)N[C@H](C(=O)N[C@H](C(=O)N[C@@H](CO)C(=O)N[C@H](C(=O)O)C(C)C)[C@@H](C)O)C(C)C [APC] (H-GSYLVTSV-OH)

- Kd [2]: 10 µM
Molecule: CC(=O)N[C@@H](CCC(=O)O)C(=O)N[C@@H](CC(N)=O)C(=O)N[C@@H](CCC(=O)O)C(=O)N[C@@H](CCC(N)=O)C(=O)N[C@H](C(=O)N[C@@H](CO)C(=O)N[C@@H](C)C(=O)N[C@H](C(=O)O)C(C)C)C(C)C [RA-GEF2] (Ac-ENEQVSAV-OH)

- Kd [3]: 10 µM
B1: PTP1E (PTPL1) PDZ2 1361-1456 (protein)
chain: T1 sequence (Q12923 1361-1456)
